Compound activity as filed in PubChem BioAssay.
Sampled rows, rich in hits. Any-hit rate of the full collection: about 1.5%.
APJ ag – agonists of human APJ apelin receptor; CHO-K1 APJ PathHunter beta-arrestin, luminescence; 0% DMSO wells, 100% apelin; activation, % at 20 µM; 330,000 tested, 0.11% active;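 active = activation more than six SD over the plate average, tested at 20 µM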;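 note: 0% = DMSO alone and 100% = apelin-13 at 10 nM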
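Material: engineered CHO-K1 APJ arrestin reporter cells; amount: 1000 CHO-K1 reporter cells seeded per well; incubation: compound stimulation 90 min at 25 °C, detection 60 min; signal: luminescent beta-gal fragment complementation, chemiluminescent substrate; read-out basis: APJ agonist activity; controls: DMSO-only wells as negative, 10 nM Apelin-13 as positive control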
CXCR6 inh – inhibitors of human CXCR6 receptor | inhibition, % at 20 µM | AID 602244 | 360,000 tested, 0.36% active | CHO-K1 PathHunter CXCR6 beta-arrestin, luminescence | O00574; in the data active = inhibition above about 34%, passing the limit was not always enough;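 note: antagonist mode with CXCL16 agonist at 10 nM final; 0% = 10 nM CXCL16 with DMSO and 100% = unstimulated wells without agonist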
Target sequence (O00574 whole entry, looked up): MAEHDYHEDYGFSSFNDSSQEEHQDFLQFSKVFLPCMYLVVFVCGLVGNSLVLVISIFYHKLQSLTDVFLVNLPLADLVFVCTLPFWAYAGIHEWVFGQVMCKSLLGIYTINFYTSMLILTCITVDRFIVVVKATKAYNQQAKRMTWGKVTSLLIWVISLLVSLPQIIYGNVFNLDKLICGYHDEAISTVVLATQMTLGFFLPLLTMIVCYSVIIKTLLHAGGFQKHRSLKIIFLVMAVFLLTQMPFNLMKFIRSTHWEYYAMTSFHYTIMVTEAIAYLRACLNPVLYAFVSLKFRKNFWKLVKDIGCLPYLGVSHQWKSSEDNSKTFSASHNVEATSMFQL
APJ antag – APJ receptor antagonism | inhibition, % at 20 µM | P35414 | CHO-K1 APJ beta-arrestin complementation, luminescence | 330,000 tested, 0.32% active;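 active = inhibition above about 40% at 20 µM, limit read from the data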;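 note: cells challenged with 10 nM apelin-13 agonist together with compound; plate controls were apelin-13 plus DMSO wells for no effect and DMSO wells lacking apelin-13 for full effect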
CCR6 antagonist – antagonists of human CCR6 receptor | inhibition, % at 20 µM | AID 493098 | P51684 | 340,000 tested, 0.49% active | CHO-K1 CCR6 PathHunter beta-arrestin, luminescence, CCL20-stimulated;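 active = compounds whose inhibition of the agonist-driven luminescence signal at 20 µM reaches about 50%, limit read from the data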;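 note: cells stimulated with CCL20 at 14 nM final; plate controls were DMSO with CCL20 for no effect and DMSO without agonist for full effect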
EBI2 block – blocks human EBI2 receptor beta-arrestin signaling | AID 651636 | EBI2 beta-arrestin recruitment, luminescence, 7a,25-OHC stimulated | P32249 | inhibition, % at 5 µM | 360,000 tested, 0.81% active; in the data active = inhibition above about 38%;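 note: enzyme fragment complementation signal reports receptor beta-arrestin coupling in cells; 0% = agonist plus DMSO wells and 100% = wells without agonist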
APJ ag conf – APJ receptor agonism confirmation; AID 2764; 310 tested, 10% active; activation, % at 20 µM; shares compounds with APJ ag; CHO-K1 APJ PathHunter beta-arrestin, luminescence;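 active = activation above 40%, taking the highest of four retests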;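 note: plate controls were DMSO wells for no effect and apelin-13 at 10 nM for full effect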
Starred values were filed as active, the others as inactive; . = no result given.

SMILES	APJ ag	CXCR6 inh	APJ antag	CCR6 antagonist	EBI2 block	APJ ag conf
Cc1ccc(-c2ccc(/C=C3\C(=O)ON=C3c3ccccc3)o2)c([N+](=O)[O-])c1	16.0*	24.9	-7.0	62.1*	-0.6	25.3
OCC[C@@H]1C[C@H](O)[C@@H](O)[C@]2(CCCc3ccccc3O2)O1	3.2	0.3	9.3	-1.9	-3.7	.
Cc1ccc(Nc2ccc(N3CCN(c4ccc([N+](=O)[O-])cc4)CC3)nn2)cc1	-0.2	5.3	5.3	6.7	8.5	.
O=C(CCC(=O)N/N=C/c1ccco1)N/N=C/c1ccco1	0.4	1.7	3.8	-5.9	-9.0	.
O=C(c1cccc(F)c1)N1CCN(c2cccc(Cl)c2)CC1	-2.5	-10.6	-9.2	4.3	4.9	.
Cc1ccc(/C=N/NC(=O)CSc2nnc(-c3ccc(Cl)cc3)n2-c2ccc(Cl)cc2)o1	28.0*	-47.2	-252.7	-52.5	-28.3	163.3*
CCOc1cccc(C(=O)Nc2ccc(NC(=O)c3cc4ccccc4o3)c(OC)c2)c1	20.2*	-0.9	4.6	-10.7	-6.8	20.4
CCCCc1ccc(NC(=O)COc2ccc(C(=O)Nc3ccccc3OCC)cc2)cc1	35.9*	-5.2	-6.3	-7.5	-8.0	4.4
CCCCN(C)CCn1c(=S)[nH]c2cc(OCC)c(OCC)cc2c1=O	54.0*	-4.1	-25.0	10.7	3.2	23.3
COc1cccc(NC(=O)Nc2nc(-c3ccc(OC)c(OC)c3)cs2)c1	19.2*	-11.6	-17.0	-2.9	-87.8	32.0
O=[N+]([O-])c1ccc(Cl)cc1Sc1cccc2cccnc12	-2.7	2.1	8.0	-14.0	5.1	.
CC(CC(=O)N1CCN(c2cccc(Cl)c2)CC1)S(=O)(=O)c1ccc2c(c1)NC(=O)CO2 (stereo unspecified)	32.8*	4.2	-49.8	-6.5	0.7	26.1
COC(=O)C1=C(CN2CCc3ccccc32)NC(=O)NC1c1cc(C)ccc1C (stereo unspecified)	39.4*	8.7	-17.2	-6.9	-19.9	11.1
COc1ccc2oc(C(=O)Nc3ccc(S(=O)(=O)N(C)C4CCN(C)CC4)cc3)c(C)c2c1	51.3*	-12.8	4.1	-1.4	-6.3	11.9
Cc1c2ccccc2c(C)c2c1ccc1ccccc12	40.8*	-19.0	-26.8	-15.9	11.9	20.3
CC(C)c1ccc(C2CC(=O)c3cnc(N4CCc5ccccc5C4)nc3C2)cc1 (stereo unspecified)	1.2	6.3	15.0	0.9	-6.7	.
CCOc1ccc2[nH]c(=O)c(CN(Cc3ccco3)C(CC)c3nnnn3Cc3ccccc3)cc2c1 (stereo unspecified)	75.8*	6.7	-0.2	13.2	-5.2	9.0
COc1ccc(-c2csc(NC(C)=O)n2)cc1OC	3.3	-0.1	-7.1	0.0	4.9	.
Cc1ccc(/C=N/NC(=O)CSc2nnc(-c3ccccc3)n2-c2ccc(Cl)cc2)o1	14.4*	-11.2	-84.8	-20.2	-17.0	43.3*
Cc1ccc(S(=O)(=O)N2CCCCC2)cc1NC(=O)COC(=O)C1(C)CC1(Cl)Cl (stereo unspecified)	4.8	2.3	-4.2	3.9	-12.2	.
CCOC(=O)[C@]12CCCC=C1N(CCC1=CCCCC1)C(=O)[C@H](CC(=O)NCc1cccs1)C2	.	.	.	.	-4.4	.
CS(=O)(=O)c1cnc(-c2ccccc2)nc1Sc1ccc(F)cc1	18.4*	-0.5	-17.1	-2.6	-23.2	13.2
COc1ccc(N2CCN(C(=O)C3CCN(C(=O)c4ccc([N+](=O)[O-])cc4)CC3)CC2)cc1	1.7	2.2	9.0	0.3	22.3	.
COc1ccc(C2c3ccc(O)cc3Oc3ncn4nc(-c5ccncc5)nc4c32)cc1OC (stereo unspecified)	-4.9	8.8	2.4	16.0	37.3	.
CCCCNC(=O)c1ccc2c(c1)C(=O)N(Cc1ccncc1)C2=O	-2.4	-1.7	0.4	11.2	-1.8	.
COc1ccc(NC2CCCN(C(=O)C3(C)CCCCC3)C2)cc1 (stereo unspecified)	-2.4	-8.6	8.6	22.1	-1.4	.
O=C(Nc1cccc([N+](=O)[O-])c1)c1cc2ccccc2cc1O	7.3	2.7	-15.8	26.1	-3.0	.
N#Cc1ccccc1OCC(=O)Nc1c(C(=O)C2CC2)oc2ccccc12	39.9*	-1.0	-7.4	0.0	24.8	7.1
C#CCOc1c(Cl)cc(/C=C2/C(=O)ON=C2C)cc1OC	-2.7	-2.1	-0.7	5.8	-2.8	.
